Key:
[1] = target: T1, Phosphodiesterase; PDE3 & PDE4 (Homo sapiens) (UniProt P27815+Q14432+Q08499+Q07343+Q13370+Q08493); assay: In vivo inhibition of cyclic AMP phosphodiesterase from dog heart
How it was run: (§1)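 Cyclic AMP phosphodiesterase prepared from human platelets (IC50, nM) or from rat or dog heart tissue (IC25, nM). Each agent tested at five inhibitor concentrations in triplicate. IC50/IC25 read graphically from the dose-response curve.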

[2] = organism: Homo sapiens; assay: Inhibition of ADP-induced platelet aggregation at 100 uM concentration; assay type: functional
[3] = target: T2, Phosphodiesterase 3 (Homo sapiens, UniProt Q14432+Q13370); assay: In vitro inhibition of cyclic AMP phosphodiesterase from human platelets
[4] = In vivo inhibition of cyclic AMP phosphodiesterase from rat heart; settings: in the assay text read “In vitro” for “In vivo”; how it was run: as §1
[5] = target: T2, Phosphodiesterase 3; assay: Inhibition of human platelet cAMP phosphodiesterase at 10e-4 M
[6] = target: T2, Phosphodiesterase 3; assay: Inhibition of human platelet cAMP phosphodiesterase, 20% inhibition at E-4M
[7] = organism: Homo sapiens; assay: Ratio of IC50 of inhibition of platelet aggregation to IC50 of inhibition of platelet PDE (Efficacy index); assay type: functional
How it was run: (§2)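 Efficacy index is the IC50 for inhibition of ADP-induced platelet aggregation divided by the IC50 for human platelet PDE inhibition. Both IC50s come from graphical dose-response curves (five concentrations, triplicate).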

[8] = Inhibition of ADP-induced platelet aggregation; assay type: functional
How it was run: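 ADP-induced platelet aggregation. Read-out is the rate of change in percentage transmission of the primary aggregation phase after 5 min incubation. Each agent tested at five concentrations in triplicate, with experiments repeated at least twice using platelets from different donors. IC50 (μM) determined graphically.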

[9] = target: T1, Phosphodiesterase; PDE3 & PDE4 (Homo sapiens); assay: Inhibition of canine cardiac cAMP phosphodiesterase; assay type: protein assay; settings: Canis lupus familiaris; target entry is the homologue from another species; how it was run: as §1
[10] = target: T2, Phosphodiesterase 3; assay: Inhibition of human platelet cAMP phosphodiesterase; how it was run: as §1
[11] = organism: Homo sapiens; assay: Ratio of IC50 of inhibition of platelet aggregation to IC50 of inhibition of platelet PDE; assay type: functional; how it was run: as §2
[12] = Canis lupus familiaris; target entry is the homologue from another species; in the assay text read “In vitro” for “In vivo”
[13] = Canis lupus familiaris; in the assay text read “In vitro” for “In vivo”; target entry is the homologue from another species

| SMILES | IC50 [2] | IC50 [3] [µM] | IC50 [8] [µM] | IC25 [4] [µM] | Ratio [7] | other results |
| --- | --- | --- | --- | --- | --- | --- |
| CC(C)[C@@H]1C(=O)NC2=Nc3ccc(OCCCC(=O)N(C)C4CCCCC4)cc3CN21 | Not Active | 10 |  |  |  | IC25 [1, 12]: 6 µM |
| CN(C(=O)CCCOc1ccc2c(c1)CN1NC(=O)NC1=N2)C1CCCCC1 | Not Active | 0.5 |  |  |  | IC25 [1, 13]: 0.18 µM |
| CN(C(=O)CCCOc1ccc2nc3n(c(=O)c2c1)CCN3)C1CCCCC1 | Not Active | 25 |  | 3.7 |  |  |
| CN(C(=O)CCCOc1ccc2c(c1)CN1CCNC1=N2)C1CCCCC1 | Not Active | 27 |  |  |  | IC25 [1, 13]: 21 µM |
| CN(C(=O)CCC[S+]([O-])c1ccc2c(c1)CN1CC(=O)NC1=N2)C1CCCCC1 (stereo unspecified) | Not Active | 1.7 |  |  |  | IC25 [1, 13]: 6.2 µM |
| CN(C(=O)CCCOc1cccc2c1NC1=NC(=O)CN1C2)C1CCCCC1 | Not Active |  |  |  |  | IC25 [1, 13]: 1.6 µM; inhibition [5]: 20%; IC50 [6]: > 100 µM |
| COC1=NC2=Nc3ccc(OCCCC(=O)N(C)C4CCCCC4)cc3CN2C1 | Not Active | 9.6 |  |  |  | IC25 [1, 12]: 2.7 µM |
| CC(C)[C@H]1C(=O)NC2=Nc3ccc(OCCCC(=O)N(C)C4CCCCC4)cc3CN21 | Not Active | > 10 |  |  |  | IC25 [1, 13]: 6.4 µM |
| CN(C(=O)CCCCCCOc1ccc2c(c1)CN1CC(=O)NC1=N2)C1CCCCC1 |  | 0.016 | 4.6 | 0.045 | 287 |  |
| CN(C(=O)CCCOc1ccc2c(c1)CN1C(=N2)NC(=O)[C@@H]1Cc1ccccc1)C1CCCCC1 | Not Active | > 10 |  |  |  | IC25 [1, 12]: > 10 µM |
| CN(C(=O)CCCOc1ccc2c(c1)CN1C(=N2)NC(=O)[C@H]1Cc1ccccc1)C1CCCCC1 | Not Active | > 10 |  |  |  | IC25 [1, 12]: > 10 µM |
| CN1C(=O)CN2Cc3cc(OCCCC(=O)N(C)C4CCCCC4)ccc3N=C21 | Not Active | 76 |  |  |  | IC25 [1, 13]: 39 µM |
| CN(C(=O)CCCOc1ccc2nc3n(c(=O)c2c1)CC(=O)N3)C1CCCCC1 | Not Active | 5.4 |  | 2.9 |  |  |
| O=C(O)CN(C(=O)CCCOc1ccc2c(c1)CN1CC(=O)NC1=N2)C1CCCCC1 |  | 0.005 | 5.2 | 0.1 | 1040 |  |
| CN(C(=O)CCCCOc1ccc2c(c1)CN1CC(=O)NC1=N2)C1CCCCC1 |  | 0.0046 | 0.86 | 0.022 | 187 |  |
| O=C1CN2Cc3cc(OCCCC(=O)N4CCCCC4)ccc3N=C2N1 |  | 0.26 | 14.5 | 1.5 | 56 |  |
| O=C1CN2Cc3cc(OCCCC(=O)N4CCOCC4)ccc3N=C2N1 |  | 1.6 | 53 | 7 | 33 |  |
| O=C1CN2Cc3cc(OCCCC(=O)N4CCCC5CCCCC54)ccc3N=C2N1 (stereo unspecified) |  | 0.0135 | 0.88 | 0.2 | 65 |  |
| COc1ccc(C(=O)N2CCN(c3ccc4c(c3)CCC(=O)N4)CC2)cc1OC [VESNARINONE] |  | 6.2 |  |  |  | Ratio [11]: 608 |

Second part, led by results:

| IC50 [2] | IC50 [3] [µM] | IC50 [8] [µM] | SMILES | IC25 [4] [µM] | Ratio [7] | other results |
| --- | --- | --- | --- | --- | --- | --- |
| Not Active | 3.3 |  | CN(C(=O)CCCOc1ccc2c(c1)CN1C(=N2)NC(=O)[C@H]1c1ccccc1)C1CCCCC1 |  |  | IC25 [1, 12]: 3.3 µM |
|  | 0.026 | 0.98 | CN(Cc1ccccc1)C(=O)CCCOc1ccc2c(c1)CN1CC(=O)NC1=N2 | 0.24 | 38 |  |
|  | 0.01 | 1.05 | O=C1CN2Cc3cc(OCCCC(=O)N4CCCc5ccccc54)ccc3N=C2N1 | 0.16 | 105 |  |
| Not Active | 0.28 |  | O=C(O)CCCOc1ccc2c(c1)CN1CC(=O)NC1=N2 |  |  | IC25 [1, 12]: 0.13 µM |
| Not Active | 1.6 |  | CNC(=O)CCCOc1ccc2c(c1)CN1CC(=O)NC1=N2 |  |  | IC25 [1, 12]: 1.3 µM |
|  |  | 0.11 | CN(C(=O)CCCOc1ccc2c(c1)CN1CC(=O)NC1=N2)C1CCCCC1 [LIXAZINONE] |  | 10.8 | IC25 [9]: 0.0041 µM; IC50 [10]: 0.0102 µM |
| Not Active | 3.8 |  | CN(C(=O)CCCOc1ccc2c(c1)CN1C(=N2)NC(=O)[C@@H]1c1ccccc1)C1CCCCC1 |  |  | IC25 [1, 12]: 4.2 µM |
|  | 0.015 | 9.2 | CN(C(=O)CCCOc1ccc2c(c1)CN1CC(=O)NC1=N2)C(c1ccccc1)c1ccccc1 | 0.06 | 613 |  |
